For assay [1], the system named is MDA-MB-435. Description: Induction of apoptosis in human MDA-MB-435 cells assessed as late apoptotic cells at 1 uM after 24 hrs by annexin-V FITC/propidium iodide staining-based flow cytometry (reference value: 0.34 +/- 0.08%). The class given is functional. In short, it runs like this:
(§1)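 MDA-MB-435 cells treated 24 h, stained with annexin V-FITC/PI per kit instructions, analysed by flow cytometry. Quadrant statistics: lower right taken as apoptotic, upper right as necrotic or post-apoptotic necrotic. Representative of three similar experiments.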

Assay [2] relates to MDA-MB-435. Description: Induction of apoptosis in human MDA-MB-435 cells assessed as viable cells at 0.5 uM after 24 hrs by annexin-V FITC/propidium iodide staining-based flow cytometry (reference value: 98.62 +/- 0.25%). It is filed as functional. As to conditions: MDA-MB-435, 24 h, read-out: Activity. Summed up: as §1
Assay [3] deals with MDA-MB-435. As to the kind of experiment: Induction of apoptosis in human MDA-MB-435 cells assessed as upregulation of Bax protein expression at 0.25 to 1 uM after 12 hrs by Western blotting analysis. It is filed as functional, cell-based. Summed up: (§2)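 Treated MDA-MB-435 cells lysed in ice-cold Tris-HCl pH 7.4 buffer with Triton, phosphatase and protease inhibitors. Lysates clarified, boiled in SDS loading buffer, run on 8-12% SDS-PAGE and blotted. Membranes blocked in 5% skim milk, probed with primary antibodies, then peroxidase secondaries with ECL detection. β-actin as loading control.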
Background: Immunoblotting shows a protein as a band on a membrane.

Assay [4] has as its system MDA-MB-435. As to the kind of experiment: Induction of DNA damage in human MDA-MB-435 cells assessed as phosphorylation of p53 at Ser15 at 0.5 uM after 12 hrs by Western blotting analysis. The class given is functional, cell-based. Summed up: as §2
The subject of assay [5] is MDA-MB-435. As to the kind of experiment: Induction of DNA damage in human MDA-MB-435 cells assessed as phosphorylation of ATM at Ser1981 at 0.5 uM after 12 hrs by Western blotting analysis. The class given is functional, cell-based. Summed up: as §2
For assay [6], the system named is MDA-MB-435. As to the kind of experiment: Cell cycle arrest in human MDA-MB-435 cells assessed as accumulation at G2/M phase at 1 uM after 24 hrs by propidium iodide staining-based flow cytometry (reference value: 14.05%). The class given is functional. (In general: In flow cytometry, cells or beads pass a laser one at a time.)
Assay [7] relates to MDA-MB-435. As to the kind of experiment: Cell cycle arrest in human MDA-MB-435 cells assessed as accumulation at S phase at 1 uM after 24 hrs by propidium iodide staining-based flow cytometry (reference value: 57.11%). It is filed as functional.
The subject of assay [8] is MDA-MB-435. As to the kind of experiment: Cell cycle arrest in human MDA-MB-435 cells assessed as accumulation at G1 phase at 1 uM after 24 hrs by propidium iodide staining-based flow cytometry (reference value: 28.06%). The class given is functional.
In assay [9] the test system is MDA-MB-435. As to the kind of experiment: Cell cycle arrest in human MDA-MB-435 cells assessed as accumulation at G1 phase at 0.5 uM after 24 hrs by propidium iodide staining-based flow cytometry (reference value: 28.06%). It is filed as functional.
Assay [10] has as its system MDA-MB-435. As to the kind of experiment: Cell cycle arrest in human MDA-MB-435 cells assessed as accumulation at S phase at 0.25 uM after 24 hrs by propidium iodide staining-based flow cytometry (reference value: 57.11%). The class given is functional.
Assay [11] concerns MDA-MB-435. As to the kind of experiment: Cell cycle arrest in human MDA-MB-435 cells assessed as accumulation at sub-G1 phase at 0.25 uM after 24 hrs by propidium iodide staining-based flow cytometry (reference value: 0.79%). The class given is functional.
The subject of assay [12] is MDA-MB-435. Description: Cytotoxicity against human MDA-MB-435 cells assessed as growth inhibition after 72 hrs by MTT assay. It is filed as functional, cell-based. To be noted: MDA-MB-435, 72 h. Summed up: (§3)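 MTT assay: cells treated in triplicate with a range of concentrations for 72 h at 37 °C, 5% CO2. Medium replaced, MTT (5 mg/mL) added for 4 h, then SDS/isobutanol/HCl solubiliser overnight. Absorbance read at 590 nm. Inhibition calculated against control and blank wells; IC50 is concentration giving 50% growth inhibition; three independent experiments.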
(In general: Formazan colour is commonly taken as a measure of viable cells.)

The test system of assay [13] is LNCaP. As to the kind of experiment: Cytotoxicity against human LNCAP cells assessed as growth inhibition after 72 hrs by MTT assay. The class given is functional, cell-based. Summed up: as §3
The target in assay [14] is DNA topoisomerase 2-alpha (Homo sapiens) (UniProt P11388). As to the kind of experiment: Inhibition of recombinant human DNA topoisomerase 2-alpha assessed as supression of kDNA decatenation at 100 uM after 30 mins by agarose gel electrophoresis. Summed up:
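ATP-dependent decatenation assay: 0.20 µg kDNA with 2 units Topo IIα at 37 °C for 30 min, 20 µL. Buffer: 50 mM Tris pH 8.0, KCl, 10 mM MgCl₂, 0.5 mM ATP, 0.5 mM DTT, 30 µg/mL BSA. Stopped with 10% SDS. Agarose gel scored for kDNA versus released minicircles.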

Assay [15] is filed under the species Bos taurus. Description: Inhibition of calf thymus DNA topoisomerase 1-mediated relaxation of supercoiled pBR322 DNA at 100 uM after 30 mins by Agarose gel electrophoresis. In short, it runs like this: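 Relaxation assay with 0.5 µg supercoiled pBR322 and 1 unit calf thymus Topo I, 20 µL. Buffer: 10 mM Tris–HCl pH 7.9, 150 mM NaCl, 0.1% BSA, 1 mM spermidine, 5% glycerol. Incubated 37 °C for 30 min; stopped with sarcosyl stop solution. 1% agarose gel, 5 V/cm, 2 h, TAE; ethidium bromide stain (0.5 µg/mL), UV. DMSO stocks. At least duplicate.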

For assay [16], the system named is Calf thymus DNA. Description: Induction of DNA intercalation activity of calf thymus DNA topoisomerase 1 assessed as unwinding of pBR322 DNA up to 100 uM after 30 mins by Agarose gel electrophoresis. It is filed as nucleic-acid assay. As to conditions: Bos taurus. Summed up: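 Relaxed pBR322 made by treating supercoiled plasmid with excess Topo I (10 units), then proteinase K digestion at 37 °C, phenol-chloroform extraction and ethanol precipitation. Incubated with compound 30 min at 37 °C, run on 1% agarose gel at 5 V/cm for 2 h in TAE, stained with 0.5 µg/mL ethidium bromide, viewed under UV.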

The target of assay [17] is DNA topoisomerase 2-alpha (Homo sapiens) (UniProt P11388). As to the kind of experiment: Inhibition of recombinant human DNA topoisomerase 2-alpha-mediated relaxation of supercoiled pBR322 DNA at 10 to 100 uM after 30 mins by Agarose gel electrophoresis. Summed up: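 Relaxation assay with 0.5 µg supercoiled pBR322 and 1 unit recombinant human Topo IIα, 20 µL. Incubated 30 min at 30 °C; stopped with 7 mM EDTA. 1% agarose gel, 5 V/cm, 2 h, TAE; ethidium bromide stain, UV. DMSO stocks. At least duplicate.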

The test system of assay [18] is MDA-MB-435. As to the kind of experiment: Cell cycle arrest in human MDA-MB-435 cells at 0.25 to 1 uM after 24 hrs by propidium iodide staining-based flow cytometry in presence of N-acetylcysteine. The class given is functional.
The subject of assay [19] is MDA-MB-435. As to the kind of experiment: Induction of apoptosis in human MDA-MB-435 cells assessed as decrease in procaspase 3 expression after 12 to 24 hrs by Western blotting analysis. It is filed as functional, cell-based. Summed up:
as §2

Assay [20] deals with MDA-MB-435. Description: Induction of apoptosis in human MDA-MB-435 cells assessed as dead cells at 2 uM after 24 hrs by annexin-V FITC/propidium iodide staining-based flow cytometry (reference value: 0.61 +/- 0.24%). The class given is functional.
Assay [21] deals with MDA-MB-435. As to the kind of experiment: Induction of apoptosis in human MDA-MB-435 cells assessed as late apoptotic cells at 2 uM after 24 hrs by annexin-V FITC/propidium iodide staining-based flow cytometry (reference value: 0.34 +/- 0.08%). It is filed as functional. In short, it runs like this:
as §1

Assay [22] relates to MDA-MB-435. Description: Induction of apoptosis in human MDA-MB-435 cells assessed as viable cells at 2 uM after 24 hrs by annexin-V FITC/propidium iodide staining-based flow cytometry (reference value: 98.62 +/- 0.25%). The class given is functional. To be noted: MDA-MB-435, 24 h, read-out: Activity. In short, it runs like this:
as §1

Assay [23] concerns MDA-MB-435. Description: Induction of apoptosis in human MDA-MB-435 cells assessed as dead cells at 1 uM after 24 hrs by annexin-V FITC/propidium iodide staining-based flow cytometry (reference value: 0.61 +/- 0.24%). The class given is functional.

Calls of active or inactive are those of the source. The rule behind the calls is not given here.

This is an account of results in ChEMBL document CHEMBL2424614, “A novel p-terphenyl derivative inducing cell-cycle arrest and apoptosis in MDA-MB-435 cells through topoisomerase inhibition” (Eur J Med Chem, 2013).

Chain of DNA topoisomerase 2-alpha (Homo sapiens) (P11388 whole entry): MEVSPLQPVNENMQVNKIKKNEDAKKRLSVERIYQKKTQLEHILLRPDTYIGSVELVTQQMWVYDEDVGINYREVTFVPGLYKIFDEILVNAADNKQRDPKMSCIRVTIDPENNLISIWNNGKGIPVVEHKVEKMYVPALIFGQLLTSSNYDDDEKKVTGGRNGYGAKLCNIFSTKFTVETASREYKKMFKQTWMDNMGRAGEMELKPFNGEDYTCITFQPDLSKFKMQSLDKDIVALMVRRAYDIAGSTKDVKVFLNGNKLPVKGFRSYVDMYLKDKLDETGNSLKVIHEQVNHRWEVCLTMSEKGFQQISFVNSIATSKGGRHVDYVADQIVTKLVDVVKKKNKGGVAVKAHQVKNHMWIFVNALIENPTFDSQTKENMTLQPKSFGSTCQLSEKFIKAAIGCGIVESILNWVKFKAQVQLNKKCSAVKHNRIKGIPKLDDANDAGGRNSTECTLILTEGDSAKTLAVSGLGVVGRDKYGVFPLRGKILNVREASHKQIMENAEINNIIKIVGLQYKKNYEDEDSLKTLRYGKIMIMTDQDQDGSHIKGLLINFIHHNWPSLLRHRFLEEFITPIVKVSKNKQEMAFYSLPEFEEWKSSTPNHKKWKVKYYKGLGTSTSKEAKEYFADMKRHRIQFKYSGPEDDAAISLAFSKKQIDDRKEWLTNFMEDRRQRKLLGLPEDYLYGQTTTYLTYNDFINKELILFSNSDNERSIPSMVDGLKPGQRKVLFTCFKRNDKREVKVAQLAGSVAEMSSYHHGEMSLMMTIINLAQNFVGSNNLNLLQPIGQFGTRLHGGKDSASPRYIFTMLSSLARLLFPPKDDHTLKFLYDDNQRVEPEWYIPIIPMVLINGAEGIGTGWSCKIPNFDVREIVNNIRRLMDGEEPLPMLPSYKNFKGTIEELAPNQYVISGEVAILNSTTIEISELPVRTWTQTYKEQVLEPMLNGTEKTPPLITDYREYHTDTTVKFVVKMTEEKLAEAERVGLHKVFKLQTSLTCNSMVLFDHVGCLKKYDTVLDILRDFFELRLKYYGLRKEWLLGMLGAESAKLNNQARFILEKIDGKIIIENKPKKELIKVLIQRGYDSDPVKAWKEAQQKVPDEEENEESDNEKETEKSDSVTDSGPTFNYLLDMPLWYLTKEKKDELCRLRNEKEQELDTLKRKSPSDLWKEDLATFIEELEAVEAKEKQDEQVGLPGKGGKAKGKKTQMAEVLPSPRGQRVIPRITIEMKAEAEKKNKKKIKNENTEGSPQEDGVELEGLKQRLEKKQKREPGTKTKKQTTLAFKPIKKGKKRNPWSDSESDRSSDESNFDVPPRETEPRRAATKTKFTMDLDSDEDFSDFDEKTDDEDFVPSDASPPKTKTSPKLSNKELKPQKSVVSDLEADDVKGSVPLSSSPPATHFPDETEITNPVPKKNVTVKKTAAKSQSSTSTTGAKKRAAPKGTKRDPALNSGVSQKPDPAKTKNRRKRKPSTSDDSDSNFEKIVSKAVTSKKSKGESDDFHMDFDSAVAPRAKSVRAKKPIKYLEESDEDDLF

On to `Oc1ccc(-c2ccc(-c3ccc(O)c(O)c3)cc2)cc1`, for which the Activity in assay [1] came out at 8.64%; in [6], 54.51%; in [7] it was 12.58%; in [8] it was 22.42%; in assay [9] it was 30.68%; in [10], 47.81%. For the same compound, the Activity in [11] was 1.04%; in assay [19] it was “Dose-dependent effect”; in assay [20], 1.7%; in [21], 14.35%; in assay [23] it was 1.03%. For the same compound, in assay [2], the viability at 0.5 µM came out at 81.6%. In addition, the result in assay [3] and in [18] was Active. The outcome in assay [4], in assay [5] and in [16] was inactive. Further, the IC50 (as a rule, the midpoint of a concentration-inhibition curve) in assay [12] is below 1 µM. For the same compound, the “growth inhibition (GI)” value in assay [13] was “Active”. The inhibition result in [14], in assay [15] and in assay [17] was “Active” each time. Also, the viability at 2 µM in [22] is 71.8%.
